Here are results for 2 molecules from ChEMBL document CHEMBL1240522, “Effect of goniothalamin on the development of Ehrlich solid tumor in mice” (Bioorg Med Chem, 2010).

Structures are written as SMILES. Activity calls are given as the source filed them. The calls are words filed in the database; no cut-off is given here.

Series [1] relates to HT-29. Kind of series: Cytotoxicity against human HT-29 cells after 48 hrs by sulforhodamine B assay. It counts as functional. The conditions noted are these: HT-29, 48 h. In short, it runs like this: (§1)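 Cells grown in RPMI 1640 with 5% FBS at 37 °C, 5% CO2, with penicillin/streptomycin. Treated for 48 h with compound in DMSO/RPMI at […]. Fixed with 50% trichloroacetic acid, protein stained with sulforhodamine B and read at 540 nm. TGI (total growth inhibition) obtained by non-linear regression of the concentration–response curves.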

The subject of series [2] is U-251. Kind of series: Cytotoxicity against human U251 cells after 48 hrs by sulforhodamine B assay. To be noted: U-251, 48 h. It is filed as functional. A digest of the protocol: as §1
A short description of series [3]: Antitumor activity against mouse EAC cells xenografted in BALB/C mouse assessed as reduction of tumor weight at 50 mg/kg, ip administered every 3 days measured on day 15 relative to control. It counts as functional. The conditions noted are these: Ehrlich, route intraperitoneal. A digest of the protocol:
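Ehrlich footpad tumour model in Balb/C mice (n = 8/group, 2.5 × 10^6 cells) with ip dosing every third day from day 3 in 0.9% saline. Mice sacrificed on day 15 and both hind paws weighed. Relative tumour weight = (tumour paw − healthy paw weight)/body weight. Reported as % inhibition vs vehicle ± SD; ANOVA.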

A short description of series [4]: Antitumor activity against mouse EAC cells xenografted in BALB/C mouse assessed as inhibition of increase in tumor volume at 50 mg/kg, ip administered every 3 days measured on day 10 relative to control. It is filed as functional. The conditions noted are these: Ehrlich, route intraperitoneal. A digest of the protocol: (§2)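 Ehrlich cells kept as ascites by weekly ip passage of 5 × 10^5 cells in mice. Balb/C mice (n = 8/group) inoculated with 2.5 × 10^6 cells into the right hind footpad. Dosed ip every third day from day 3, vehicle 0.9% saline. Tumour volume taken as plethysmometer paw volume minus basal, every third day to day 15. Reported as % inhibition vs vehicle ± SD; ANOVA.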

Series [5] relates to OVCAR-3. Kind of series: Cytotoxicity against human OVCAR-3 cells after 48 hrs by sulforhodamine B assay. It is filed as functional. The conditions noted are these: OVCAR-3, 48 h. In short, it runs like this:
as §1

Series [6] deals with Mus musculus. Kind of series: Acute toxicity in BALB/C mouse assessed as mortality at up to 300 mg/kg, ip after 4 hrs. It counts as organism-based. Set-up: dose 300 mg/kg, route intraperitoneal. To be noted: in vivo. In short, it runs like this:
(§3)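 Balb/C mice (20–35 g) dosed intraperitoneally at 50, 100 and 300 mg/kg. Observed for 4 h, then daily for 14 days, for body weight loss, locomotion, behaviour (agitation, lethargy), respiration, salivation, tearing eyes, cyanosis and mortality.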

The test system of series [7] is MCF7. As to the kind of experiment: Cytotoxicity against human MCF7 cells after 48 hrs by sulforhodamine B assay. To be noted: MCF7, 48 h. It is filed as functional. A digest of the protocol: as §1
The subject of series [8] is Mus musculus. Kind of series: Acute toxicity in BALB/C mouse assessed as reduction of body weight at up to 50 mg/kg, ip after 15 days. It is filed as organism-based. Set-up: dose 50 mg/kg, route intraperitoneal. To be noted: in vivo, 360 h. In short, it runs like this:
as §3

Series [9] concerns UACC-62. As to the kind of experiment: Cytotoxicity against human UACC62 cells after 48 hrs by sulforhodamine B assay. It is filed as functional. The conditions noted are these: UACC-62, 48 h. A digest of the protocol: as §1
For series [10], the system named is 786-0. As to the kind of experiment: Cytotoxicity against human 786-0 cells after 48 hrs by sulforhodamine B assay. It is filed as functional. The conditions noted are these: 786-0, 48 h. A digest of the protocol: as §1
The test system of series [11] is NCI-H460. As to the kind of experiment: Cytotoxicity against human NCI-H460 cells after 48 hrs by sulforhodamine B assay. It counts as functional. The conditions noted are these: NCI-H460, 48 h. In short, it runs like this:
as §1

A short description of series [12]: Cytotoxicity against human PCO3 cells after 48 hrs by sulforhodamine B assay. To be noted: PCO3, 48 h. It counts as functional. In short, it runs like this:
as §1

The nature of series [13]: Antitumor activity against mouse EAC cells xenografted in BALB/C mouse assessed as inhibition of increase in tumor volume at 50 mg/kg, ip administered every 3 days measured on day 15 relative to control. It is filed as functional. To be noted: Ehrlich, route intraperitoneal. A digest of the protocol: as §2
Series [14] is described as follows: Cytotoxicity against human NCI-ADR-RES cells after 48 hrs by sulforhodamine B assay. It is filed as functional. A digest of the protocol: as §1
The test system of series [15] is Mus musculus. As to the kind of experiment: Acute toxicity in BALB/C mouse assessed as mortality at up to 300 mg/kg, ip after 15 days. It counts as organism-based. Set-up: dose 300 mg/kg, route intraperitoneal. To be noted: in vivo, 360 h. A digest of the protocol:
as §3

Series [16] deals with Mus musculus. As to the kind of experiment: Antiinflammatory activity in BALB/C mouse assessed as inhibition of carrageenan-induced paw edema at 20 mg/kg, ip administered 30 mins before carrageenan challenge measured before 48 hrs by plethysmometer. Details: dose 20 mg/kg. It counts as functional, organism-based. A digest of the protocol: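 Balb/C mice, n = 8/group. Right hind paw basal volume measured by plethysmometer. Single ip dose in 0.9% saline vehicle, then carrageenan 2.5% injected intraplantar into the right hind footpad 30 min later. Edema taken as measured minus basal volume at 1.5, 3.0, 4.5, 6.0, 24, 48 and 72 h. Expressed as % inhibition vs vehicle ± standard deviation; ANOVA.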

With `O=C1C=CC[C@@H](/C=C/c2ccccc2)O1`, the TGI was 57.6 µM in series [1]; 24.1 µM in series [2]; above 100 µM in series [5]; 77 µM in series [7]; 76.4 µM in series [9]; 28.7 µM in series [10]. The values for the TGI in series [11], in series [12] and in [14] were 44.1 µM, 24 µM and 11.5 µM, respectively. In addition, the figures for the inhibition in vivo at 50 mg/kg in [3], in [4] and in series [13] were 39.7%, 53.7% and 48.7%, respectively. In addition, the Activity entry in [6], in [8] and in series [15] was “Non-toxic” each time.
For the molecule `CN1C(C(=O)Nc2ccccn2)=C(O)c2ccccc2S1(=O)=O`, in series [16], the inhibition result is “Active”.
